From PubChem BioAssay
This is a sample that favours compounds with a hit; in the whole collection about 9.6% have one here.
PTEN del growth – PTEN-deleted cell growth suppression | actives 1.2% (n = 140,000) | viability, % at 10 µM | HCT116 PTEN-null viability, CellTiter-Glo, 60 h; hits give low values;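 active = viability at or below a set limit, 4 SD under the median of all tested compounds, cut at about 3.7% in these data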;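 also: PTEN knockout HCT116 line with beta catenin targeted HCT116 as companion control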
TNAP inh noacc – TNAP (human) inhibition, acceptor-free conditions; inhibition, % at 20 µM; purified TNAP, CDP-star luminescence, 30 min; actives 0.26% (n = 200,000); P05186;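 active = tissue-nonspecific alkaline phosphatase inhibition above about 50% at 20 µM in the single-dose screen, limit read from the data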;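 also: 0% = DMSO negative control and 100% = EDTA positive control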
Target sequence (P05186 whole entry, looked up): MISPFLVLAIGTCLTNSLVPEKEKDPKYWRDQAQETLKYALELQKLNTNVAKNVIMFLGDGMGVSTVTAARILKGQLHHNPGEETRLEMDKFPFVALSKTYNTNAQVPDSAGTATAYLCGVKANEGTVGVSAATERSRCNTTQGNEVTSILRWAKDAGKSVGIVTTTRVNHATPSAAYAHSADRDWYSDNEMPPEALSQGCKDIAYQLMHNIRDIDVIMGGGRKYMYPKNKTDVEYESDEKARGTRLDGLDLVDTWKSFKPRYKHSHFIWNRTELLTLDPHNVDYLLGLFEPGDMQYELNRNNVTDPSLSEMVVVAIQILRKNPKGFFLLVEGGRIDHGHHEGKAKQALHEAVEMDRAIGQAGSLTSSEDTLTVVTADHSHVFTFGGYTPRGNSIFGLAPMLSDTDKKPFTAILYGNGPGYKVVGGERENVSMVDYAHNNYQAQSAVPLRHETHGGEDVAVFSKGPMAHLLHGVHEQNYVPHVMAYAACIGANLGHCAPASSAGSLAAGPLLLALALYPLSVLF
L major viab – inhibitors of Leishmania major promastigote growth. Leishmania major promastigotes, resazurin fluorescence viability. inhibition, % at 10 µM. actives 9% (n = 200,000); in the data active = inhibition above about 50%;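 also: promastigotes grown with compound for 44 hours at 28 °C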
TNAP inh hi DEA – blocks human TNAP under high phosphate acceptor concentration. P05186. purified TNAP, CDP-star luminescence, 1 M DEA. inhibition, % at 20 µM. actives 0.03% (n = 200,000). AID 1135;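 active = over 50% inhibition of tissue-nonspecific alkaline phosphatase at 20 µM in the single-dose screen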;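 also: plate controls were DMSO wells for no effect and EDTA-quenched wells as full inhibition for full effect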
HCT116 bCat-KO – beta-catenin-lacking colon tumor cell growth suppression. HCT116 beta-catenin knockout viability, CellTiter-Glo, 60 h; hits give low values. viability, % at 10 µM. actives 1.5% (n = 140,000). AID 818;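 active = viability at or under a set limit, the compound median less 4 SD, cut at about 6% in these data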;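 also: 0% = Hyamine 1622 control at 20 µM and 100% = untreated cell control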
TNAP act hi DEA – increases human TNAP activity under high phosphate acceptor concentration. purified TNAP, CDP-star luminescence, 1 M DEA, 30 min; hits give high values; 0 = EDTA background, 1 = DMSO-only activity. activation factor at 20 µM. 200,000 tested, under 10 active. AID 1136;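 active = activation factor at least 2 at 20 µM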
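Test system – human TNAP · Doses – 20 µM single point · Incubation – 30 min, room temperature · Signal – luminescent substrate turnover signal · Read-out basis – activation factor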
Starred values were filed as active, the others as inactive.

Results for O=C(Nc1nc(-c2ccccn2)cs1)c1cc(Cl)ccc1[N+](=O)[O-] ?
TNAP inh noacc: -28.9; L major viab: 100.0*; TNAP inh hi DEA: -3.8; TNAP act hi DEA: 1

What do the screens show for `O=C(NC1CCCC1)C(c1ccncc1)N(Cc1ccccc1)C(=O)c1ccc(-c2ccccc2)[nH]1` (stereo unspecified)?
PTEN del growth: 32.1; TNAP inh noacc: -8.5; L major viab: 97.2*; TNAP inh hi DEA: 1.4; HCT116 bCat-KO: 31.7; TNAP act hi DEA: 1

How did Cc1cccc(C)c1NC(=O)c1cccc(COc2cc(Cl)ccc2Cl)c1 do in these assays?
PTEN del growth: 94.6; TNAP inh noacc: -9.1; L major viab: 4.6; TNAP inh hi DEA: -6.2; HCT116 bCat-KO: 98.6; TNAP act hi DEA: 1.1

Results for O=C(O)CSCC(=O)N1CCN(S(=O)(=O)c2ccccc2)CC1 ?
TNAP inh noacc: -21.5; L major viab: 5.8; TNAP inh hi DEA: -7.9; TNAP act hi DEA: 1.1

Results for CCN1CCN(Cc2nc3c(c(=O)n(C)c(=O)n3C)n2Cc2ccccc2Cl)CC1 ?
PTEN del growth: 87.4; TNAP inh noacc: -12.9; L major viab: 1.1; TNAP inh hi DEA: -6.9; HCT116 bCat-KO: 99.2; TNAP act hi DEA: 1.1

Results for COc1ccc(N(C(C)=O)c2nc(C)cc(C)c2C#N)c(OC)c1 ?
TNAP inh noacc: -9.7; L major viab: -5.5; TNAP inh hi DEA: -5.4; TNAP act hi DEA: 1.1

What do the screens show for `Cc1ccc(Cn2c(=N)n(CC(O)COc3ccccc3)c3ccccc32)cc1` (stereo unspecified)?
PTEN del growth: 0.5*; TNAP inh noacc: -37.5; L major viab: 100.5*; TNAP inh hi DEA: -10.2; HCT116 bCat-KO: 0.5*; TNAP act hi DEA: 1.1

Results for COc1ccc(S(=O)(=O)N2CC(O)C[C@H]2C(=O)OCC(=O)N2CCCCCC2)cc1 (stereo partly specified) ?
TNAP inh noacc: -4.9; L major viab: -3.5; TNAP inh hi DEA: -1.6; TNAP act hi DEA: 1

How did O=C(Nc1ccccc1)c1ccccc1Oc1ccc(C(F)(F)F)cc1[N+](=O)[O-] do in these assays?
PTEN del growth: 53.3; TNAP inh noacc: 8.0; L major viab: 9.2; TNAP inh hi DEA: 0.6; HCT116 bCat-KO: 58.1; TNAP act hi DEA: 1

What do the screens show for `c1ccc(-n2cc(CN3CCCC(CN4CCCC4)C3)c(-c3ccc4c(c3)OCO4)n2)cc1` (stereo unspecified)?
TNAP inh noacc: -8.9; L major viab: 100.2*; TNAP inh hi DEA: -2.6; TNAP act hi DEA: 1

How did Cc1nc(NC(=O)c2ccccc2)sc1-c1csc(Nc2ccc(Cl)cc2)n1 do in these assays?
PTEN del growth: 68.5; TNAP inh noacc: -13.5; L major viab: 23.9; TNAP inh hi DEA: -5.3; HCT116 bCat-KO: 81.4; TNAP act hi DEA: 1.1

How did CCN(CC(=O)NC(C)C)C(=O)[C@@H](NC(=O)c1ccco1)C(C)C do in these assays?
TNAP inh noacc: 5.7; L major viab: -8.7; TNAP inh hi DEA: -5.2; TNAP act hi DEA: 1.1

How did CC1(c2ccc(OCC#N)cc2)C=C(c2ccc(OCC#N)cc2)n2nc(C(F)(F)F)nc2N1 (stereo unspecified) do in these assays?
PTEN del growth: 8.4; TNAP inh noacc: -9.4; L major viab: 96.8*; TNAP inh hi DEA: -6.1; HCT116 bCat-KO: 11.5; TNAP act hi DEA: 1.1

What do the screens show for `CCn1cc(C(=O)NCc2ccccn2)c(=O)c2cc(F)c(N3CCN(C)CC3)cc21`?
PTEN del growth: 91.5; TNAP inh noacc: -12.3; TNAP inh hi DEA: -4.8; HCT116 bCat-KO: 85.5; TNAP act hi DEA: 1

Results for O=C(COC(=O)Cc1n[nH]c(=O)c2ccccc12)Nc1cccc(C(F)(F)F)c1 ?
TNAP inh noacc: -14.9; L major viab: 0.0; TNAP inh hi DEA: -4.6; TNAP act hi DEA: 1

How did O=C(c1ccc([N+](=O)[O-])o1)N1CCOCC1 do in these assays?
TNAP inh noacc: -7.9; L major viab: 47.4; TNAP inh hi DEA: -1.7; TNAP act hi DEA: 1

Results for COc1ccc(OCC#CCN2CC(C)OC(C)C2)cc1 (stereo unspecified) ?
TNAP inh noacc: -10.6; L major viab: 56.9*; TNAP inh hi DEA: -2.2; TNAP act hi DEA: 1

What do the screens show for `Cc1ccc(-n2nc3ccc(NC(=O)/C=C/c4ccco4)cc3n2)cc1`?
PTEN del growth: 62.9; TNAP inh noacc: -6.2; L major viab: 59.5*; TNAP inh hi DEA: -4.1; HCT116 bCat-KO: 81.4; TNAP act hi DEA: 1

How did Cc1ccc(NC(=S)N(Cc2cccc(Br)c2)CC2CCC(C(=O)O)CC2)cc1Cl (stereo unspecified) do in these assays?
TNAP inh noacc: -7.6; L major viab: 0.3; TNAP inh hi DEA: -3.4; TNAP act hi DEA: 1

Results for O=C(C(=O)N1CCCC1CO)N1CCCC1CO (stereo unspecified) ?
TNAP inh noacc: 0.1; L major viab: -6.3; TNAP inh hi DEA: -1.3; TNAP act hi DEA: 1

Results for CN(C)CCN(C(=O)/C=C/c1cccs1)c1nc2c(F)cc(F)cc2s1 ?
PTEN del growth: 2.0*; TNAP inh noacc: -10.4; L major viab: 77.0*; TNAP inh hi DEA: -4.1; HCT116 bCat-KO: 1.6*; TNAP act hi DEA: 1

What do the screens show for `Cc1ccc2oc(=O)c3cc(C(=O)Nc4cc(-c5cccc(F)c5)no4)sc3c2c1`?
PTEN del growth: 84.5; TNAP inh noacc: -11.0; L major viab: -9.3; TNAP inh hi DEA: -4.2; HCT116 bCat-KO: 95.9; TNAP act hi DEA: 1

How did O=C(O)CCC(=O)NNC(=O)c1cccc(Br)c1 do in these assays?
PTEN del growth: 97.9; TNAP inh noacc: -10.4; L major viab: 59.6*; TNAP inh hi DEA: 1.4; HCT116 bCat-KO: 102.7; TNAP act hi DEA: 1

What do the screens show for `Cc1cc(Nc2ncc(Cl)cc2Cl)n(-c2ccccc2)n1`?
PTEN del growth: 76.9; TNAP inh noacc: -15.8; L major viab: 0.8; TNAP inh hi DEA: 1.3; HCT116 bCat-KO: 77.5; TNAP act hi DEA: 1

How did Cc1ccc(NC(=S)NCCSc2ccc(Cl)cc2)cc1 do in these assays?
TNAP inh noacc: 4.1; L major viab: 28.2; TNAP inh hi DEA: -9.4; TNAP act hi DEA: 1.1

How did COC(=O)C1=C(C)N(c2ccc(Cl)cc2)/C(=C/c2ccc(O)cc2)C1=O do in these assays?
TNAP inh noacc: 28.2; L major viab: 83.6*; TNAP inh hi DEA: 26.8; TNAP act hi DEA: 0.7

Results for O=C(CSc1ncn[nH]1)Nc1nc(-c2ccccc2)cs1 ?
PTEN del growth: 105.0; TNAP inh noacc: 84.5*; L major viab: 92.9*; TNAP inh hi DEA: -7.9; HCT116 bCat-KO: 99.4; TNAP act hi DEA: 1.1

What do the screens show for `C/C(=C\c1ccccc1)CN(C)CCN(C)C`?
PTEN del growth: 93.4; TNAP inh noacc: 0.8; L major viab: 96.6*; TNAP inh hi DEA: -6.5; HCT116 bCat-KO: 91.1; TNAP act hi DEA: 1.1
